Source: ChEMBL document CHEMBL3769315 (J Med Chem, 2016)
Converted amounts (≈) assume the structure as drawn.

Assays:
Liver microsome [1] = experiment: Metabolic stability in rat liver microsomes assessed as half life by LC-MS/MS analysis in presence of NADPH
Hepatitis C virus [2] = experiment: microbe, parasite or virus in culture; type: functional, Hepacivirus hominis; settings: Huh-7, 48 h
Hepatitis C virus [3] = experiment: Antiviral activity against HCV genotype 1a pseudoparticle infected in human Huh7.5.1 cells assessed as inhibition of virus entry at 10 uM after 4 hrs by luciferase reporter gene assay; type: functional, Hepacivirus hominis; settings: subtype 1a, Huh-7, 4 h
Hepatitis C virus [4] = experiment: Antiviral activity against HCV genotype 1b pseudoparticle infected in human Huh7.5.1 cells assessed as inhibition of virus entry at 10 uM after 4 hrs by luciferase reporter gene assay; type: functional, Hepacivirus hominis; settings: Huh-7, 4 h
Murine leukemia virus [5] = experiment: Antiviral activity against Murine leukemia virus pseudoparticle infected in human Huh7.5.1 cells at 10 uM after 4 hrs by luciferase reporter gene assay; type: functional; settings: Huh-7, 4 h
[6] = test system: Vesicular stomatitis virus; experiment: Antiviral activity against Vesicular stomatitis virus G pseudoparticle infected in human Huh7.5.1 cells at 10 uM after 4 hrs by luciferase reporter gene assay; type: functional; settings: Huh-7, 4 h
Hepatitis C virus [7] = experiment: Antiviral activity against HCV genotype 2a assessed as inhibition of RNA replication at 10 uM by cell-based replicon assay; type: functional, Hepacivirus hominis
Summary of the method: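 GT 2a subgenomic replicon cells were plated at 10^4/well and incubated overnight. They were then treated with compound (10 μM, or 3.2 or 1 μM for some compounds) for 48 h. Luciferase activity was read and expressed as % of DMSO.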

Liver microsome [8] = experiment: Metabolic stability in human liver microsomes assessed as half life by LC-MS/MS analysis in presence of NADPH
[9] = Metabolic stability in mouse liver microsomes assessed as half life by LC-MS/MS analysis in presence of NADPH
[10] = Solubility of compound in phosphate buffer at pH 7.4
Mus musculus = experiment: Hepatotoxicity in CD-1 mouse serum assessed as ALT level at 10 mg/kg, ip by UPLC-MS/MS analysis; type: toxicity, organism-based; settings: in vivo
Summary of the method: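 ALT was measured in serum from the mouse PK study: male CD-1 mice, single 10 mg/kg i.p. dose in 10% PEG300 / 90% of 30% HP-β-CD, samples from 0.083 to 24 h. A vehicle-only dosing group served as control. Individual mice were plotted, with mean ± SEM.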

Liver = experiment: (§1) Half life of compound in CD-1 mouse liver at 10 mg/kg, ip by UPLC-MS/MS analysis; type: ADME, organism-based; settings: mouse, in vivo
Summary of the method: (§2)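 Male CD-1 mice (~35 g) got a single i.p. dose of 10 mg/kg, prepared fresh at 2 mg/mL in 10% PEG300 / 90% of 30% HP-β-CD in water. Drug was measured by UPLC-MS/MS. Parameters came from noncompartmental analysis, with AUC by the linear trapezoidal method and liver/plasma ratios taken.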

histamine H1 receptor = histamine H1 receptor (Homo sapiens, UniProt P35367); experiment: in vitro; settings: PathHunter cells
Chain of histamine H1 receptor (P35367 whole entry): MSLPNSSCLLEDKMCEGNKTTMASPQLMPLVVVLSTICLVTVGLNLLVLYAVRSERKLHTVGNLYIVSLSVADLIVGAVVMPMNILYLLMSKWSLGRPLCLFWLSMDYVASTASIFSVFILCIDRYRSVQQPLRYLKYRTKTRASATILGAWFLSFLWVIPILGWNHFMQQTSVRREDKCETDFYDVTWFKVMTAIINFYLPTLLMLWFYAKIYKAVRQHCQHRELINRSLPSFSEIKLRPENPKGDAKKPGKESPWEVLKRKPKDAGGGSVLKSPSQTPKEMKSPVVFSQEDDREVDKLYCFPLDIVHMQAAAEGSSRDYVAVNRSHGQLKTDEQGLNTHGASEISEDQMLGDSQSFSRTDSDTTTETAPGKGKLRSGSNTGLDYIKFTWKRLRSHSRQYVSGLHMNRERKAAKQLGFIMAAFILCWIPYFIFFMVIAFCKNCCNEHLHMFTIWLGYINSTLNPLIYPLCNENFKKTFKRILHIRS

Hepatitis C virus [11] = experiment: Antiviral activity against HCV genotype 2a assessed as inhibition of RNA replication at 3.2 uM by cell-based replicon assay; type: functional, Hepacivirus hominis
Summary of the method: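 GT 2a subgenomic HCV replicon cells were seeded at 10^4 cells/well and incubated overnight. They were then exposed to compound for 48 h, and replication was read by luciferase activity. Results are given as % of DMSO control.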

Hepatitis C virus [12] = experiment: Antiviral activity against single rounded infectious HCV infected in human Huh7.5.1 cells assessed as viral level at 3.2 uM after 48 hrs by luciferase reporter gene assay; type: functional, Hepacivirus hominis; settings: Huh-7, 48 h
Summary of the method: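 Huh7.5.1 cells (10^4 cells/well, overnight) were infected with single-round infectious HCV (HCVsc) in the presence of compound. Viral level was measured by luciferase after 48 h and expressed as % of DMSO control. The assay reports inhibition of early stages before assembly.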

Hepatitis C virus [13] = experiment: Antiviral activity against HCV genotype 1b pseudoparticle infected in human Huh7.5.1 cells assessed as inhibition of virus entry at 3.2 uM after 4 hrs by luciferase reporter gene assay; type: functional, Hepacivirus hominis; settings: Huh-7, 4 h
Summary of the method: (§3)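 Huh7.5.1 cells seeded at 10^4 cells/well, cultured overnight, then infected for 4 h with pseudoparticles (HCVpp GT 1a or 1b, MLVpp, VSV-Gpp) while compound was present. Cells were washed and cultured 48 h, then a luciferase read-out was taken. Values are expressed as % of DMSO control. Cyclosporin A 10 μM and bafilomycin A1 10 nM were run in parallel.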

Hepatitis C virus [14] = experiment: Antiviral activity against HCV genotype 1a pseudoparticle infected in human Huh7.5.1 cells assessed as inhibition of virus entry at 3.2 uM after 4 hrs by luciferase reporter gene assay; type: functional, Hepacivirus hominis; settings: subtype 1a, Huh-7, 4 h; summary of the method: as §3
Murine leukemia virus [15] = experiment: Antiviral activity against Murine leukemia virus pseudoparticle infected in human Huh7.5.1 cells at 3.2 uM after 4 hrs by luciferase reporter gene assay; type: functional; settings: Huh-7, 4 h; summary of the method: as §3
[16] = test system: Vesicular stomatitis virus; experiment: Antiviral activity against Vesicular stomatitis virus G pseudoparticle infected in human Huh7.5.1 cells at 3.2 uM after 4 hrs by luciferase reporter gene assay; type: functional; settings: Huh-7, 4 h; summary of the method: as §3
Hepatitis C virus [17] = experiment: microbe, parasite or virus in culture; type: functional, organism-based, Hepacivirus hominis; settings: JFH-1, Huh-7.5.1, 48 h
[18] = Cytotoxicity against human Huh7.5.1 cells assessed as ATP level by luminescence analysis; settings: huh-7
HepG2 = experiment: Cytotoxicity against human HepG2 cells assessed as ATP level by luminescence analysis
Hepatocyte = settings: human, hepatocytes
in vitro = settings: human, Huh7.5.1 cells and HepG2 cells
[19] = Selectivity index, ratio of CC50 for human Huh7.5.1 cells infected with HCV JFH-1 virus to EC50 for HCV JFH-1 virus
[20] = as §1; type: ADME, organism-based; settings: CD-1, mouse, liver; summary of the method: as §2
[21] = Cmax in CD-1 mouse liver at 10 mg/kg, ip after 24 hrs by UPLC-MS/MS analysis; type: ADME, organism-based; parameters: dose 10 mg/kg, route intraperitoneal; summary of the method: as §2
[22] = AUClast in CD-1 mouse liver at 50 mg/kg, ip after 24 hrs by UPLC-MS/MS analysis; type: ADME, organism-based; parameters: dose 50 mg/kg, time < 24 hr, route intraperitoneal
[23] = AUCinfinity in CD-1 mouse plasma at 50 mg/kg, ip after 24 hrs by UPLC-MS/MS analysis; type: ADME, organism-based; parameters: dose 50 mg/kg, route intraperitoneal, time infinity
[24] = Cmax in CD-1 mouse liver at 50 mg/kg, ip after 24 hrs by UPLC-MS/MS analysis; type: ADME, organism-based; parameters: dose 50 mg/kg, route intraperitoneal
Human alphaherpesvirus 1 = experiment: microbe, parasite or virus in culture
Human betaherpesvirus 5 = experiment: microbe, parasite or virus in culture
Vaccinia virus = experiment: microbe, parasite or virus in culture; settings: Orthopoxvirus vaccinia
Dengue virus = experiment: microbe, parasite or virus in culture
Influenza A virus = experiment: microbe, parasite or virus in culture; settings: H1N1
[25] = test system: Respiratory syncytial virus; experiment: microbe, parasite or virus in culture; settings: human respiratory syncytial virus
SARS-CoV = experiment: microbe, parasite or virus in culture; settings: Severe acute respiratory syndrome-related coronavirus
Poliovirus 3 = experiment: microbe, parasite or virus in culture; settings: Enterovirus C
Rift Valley fever virus = experiment: microbe, parasite or virus in culture
Tacaribe virus = experiment: microbe, parasite or virus in culture; settings: Mammarenavirus tacaribeense
[26] = test system: Venezuelan equine encephalitis virus; experiment: microbe, parasite or virus in culture
Hepatitis B virus = experiment: microbe, parasite or virus in culture
Hepatitis C virus [27] = experiment: microbe, parasite or virus in culture

| SMILES | t1/2 (Liver microsome [1]) | inhibition at 10 µM (Hepatitis C virus [2]) | inhibition at 10 µM (Hepatitis C virus [3]) | inhibition at 10 µM (Hepatitis C virus [4]) | inhibition at 10 µM (Murine leukemia virus [5]) | inhibition at 10 µM [6] | inhibition at 10 µM (Hepatitis C virus [7]) | t1/2 (Liver microsome [8]) | t1/2 [9] | solubility kinetic [10] | inhibition at 2 h, 0.01 µM (histamine H1 receptor) | inhibition at 3.2 µM (Hepatitis C virus [11]) | inhibition at 3.2 µM (Hepatitis C virus [12]) | inhibition at 3.2 µM (Hepatitis C virus [13]) | inhibition at 3.2 µM (Hepatitis C virus [14]) | inhibition at 3.2 µM (Murine leukemia virus [15]) | EC50 (Hepatitis C virus [17]) | CC50 [18] | CC50 (HepG2) | CC50 (Hepatocyte) | other results |
| --- | --- | --- | --- | --- | --- | --- | --- | --- | --- | --- | --- | --- | --- | --- | --- | --- | --- | --- | --- | --- | --- |
| CN1CCN(C(c2ccc(Cl)cc2)c2ccc(Cl)cc2)CC1 | 0.433 h | 12.4% | 76.2% | 91.9% | 116% | 119% | 112% | > 2 h | 1.52 h | > 49 µg/mL | 18.5% | – | – | – | – | – | – | – | – | – | Activity (Mus musculus): 80 U/L; t1/2 (Liver): 8.5 h |
| NCCOCCN1CCN(C(c2ccccc2)c2ccc(Cl)cc2)CC1 (racemic) | 0.203 h | 6.9% | – | – | – | – | – | 0.438 h | 0.417 h | 44.3 µg/mL (≈ 118 µM) | 21.5% | 149% | 6.9% | 37.2% | 19.4% | 107% | 0.0072 µM | 8.18 µM | 6.17 µM | 8.98 µM | inhibition at 3.2 µM [16]: 93.1%; selectivity ratio (in vitro): < 1.8 |
| Clc1ccc([C@H](c2ccccc2)N2CCNCC2)cc1 | – | – | – | – | – | – | – | – | – | 30.3 µg/mL (≈ 106 µM) | 88.1% | 61.6% | 28.1% | 66.3% | 98.8% | 57.5% | 0.032 µM | 9.31 µM | – | 9.01 µM | inhibition at 3.2 µM [16]: 51.9%; selectivity ratio [19]: 333; half-life [20]: 4.7 h; Cmax [21]: 216 µM |
| CN1CCN([C@@H](c2ccccc2)c2ccc(Cl)cc2)CC1 | – | 2.1% | 107% | 116% | 103% | 120% | 101% | – | – | 29.3 µg/mL (≈ 97.4 µM) | 49.5% | – | – | – | – | – | 0.24 µM | 33.4 µM | 32.3 µM | > 31.6 µM | AUC(0-t) at 24 h [22]: 1310 µM·h; AUC(0-inf) [23]: 48.9 µM·h; Cmax [24]: 436 µM |
| CCN1CCN([C@@H](c2ccccc2)c2ccc(Cl)cc2)CC1 | – | 2% | – | – | – | – | – | – | – | 12.3 µg/mL (≈ 39.1 µM) | 60.7% | – | – | – | – | – | – | 40 µM | 68.9 µM | – | EC50 (Human alphaherpesvirus 1): ≥ 1 µM; EC50 (Human betaherpesvirus 5): ≥ 1 µM; EC50 (Vaccinia virus): ≥ 1 µM; EC50 (Dengue virus): ≥ 1 µM; EC50 (Influenza A virus): ≥ 1 µM; EC50 [25]: ≥ 1 µM; EC50 (SARS-CoV): ≥ 1 µM; EC50 (Poliovirus 3): ≥ 1 µM; EC50 (Rift Valley fever virus): ≥ 1 µM; EC50 (Tacaribe virus): ≥ 1 µM; EC50 [26]: ≥ 1 µM; EC50 (Hepatitis B virus): ≥ 1 µM; EC50 (Hepatitis C virus [27]): ≥ 1 µM |
